{"source": "ChEMBL document CHEMBL1135551", "about": "“N-Acylvanillamides: development of an expeditious synthesis and discovery of new acyl templates for powerful activation of the vanilloid receptor” (J Med Chem, 2002)", "key": {"[1]": {"target": "T1, Transient receptor potential cation channel subfamily V member 1 (Homo sapiens, UniProt Q8NER1)", "T1 sequence (Q8NER1 whole entry)": "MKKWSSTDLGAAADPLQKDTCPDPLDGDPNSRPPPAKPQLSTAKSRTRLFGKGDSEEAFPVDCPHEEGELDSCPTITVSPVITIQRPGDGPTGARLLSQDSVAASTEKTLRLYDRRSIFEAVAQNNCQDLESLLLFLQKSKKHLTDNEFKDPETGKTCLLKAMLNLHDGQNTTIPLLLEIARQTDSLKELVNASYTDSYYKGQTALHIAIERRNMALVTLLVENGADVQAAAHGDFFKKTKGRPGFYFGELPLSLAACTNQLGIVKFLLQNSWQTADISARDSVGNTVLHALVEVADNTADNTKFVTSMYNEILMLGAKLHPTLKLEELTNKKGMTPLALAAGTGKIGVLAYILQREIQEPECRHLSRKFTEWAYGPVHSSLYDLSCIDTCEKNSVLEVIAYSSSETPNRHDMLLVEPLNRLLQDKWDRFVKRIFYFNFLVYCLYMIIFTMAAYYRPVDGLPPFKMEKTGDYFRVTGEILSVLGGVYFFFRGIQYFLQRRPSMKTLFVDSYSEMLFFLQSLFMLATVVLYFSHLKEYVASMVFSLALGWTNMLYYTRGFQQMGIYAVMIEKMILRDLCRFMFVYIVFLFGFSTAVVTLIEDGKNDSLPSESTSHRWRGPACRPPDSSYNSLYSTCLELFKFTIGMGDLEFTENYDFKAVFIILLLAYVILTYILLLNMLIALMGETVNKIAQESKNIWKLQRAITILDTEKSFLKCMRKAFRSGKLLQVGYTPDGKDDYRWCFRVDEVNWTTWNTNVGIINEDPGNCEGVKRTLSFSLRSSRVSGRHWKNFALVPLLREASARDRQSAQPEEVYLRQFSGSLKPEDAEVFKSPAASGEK", "assay": "Percent absolute effect obtained with ionomycin, measured by the entry of [Ca2+] into human embryonic kidney HEK293 cells overexpressing hVR1", "format": "functional, cell-based", "how_it_was_run": "(§1)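 HEK-293 cells overexpressing human VR1, grown in MEM with nonessential amino acids, 10% FCS, 0.2 mM glutamine at 37 °C; plated on poly-L-lysine a day before. Cells loaded 2 h at 25 °C with 4 µM Fluo-3 methyl ester, washed, trypsinized, suspended in Tyrode pH 7.4 without BSA.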"}, "[2]": {"target": "T1, Transient receptor potential cation channel subfamily V member 1", "assay": "Concentration necessary to induce a relative half-maximal response measured by the entry of [Ca2+] into human embryonic kidney HEK293 cells overexpressing the human VR1", "format": "functional, cell-based", "how_it_was_run": "as §1"}}, "data": [{"smiles": "COc1cc(CNC(=O)C2C(C(=O)NCc3ccc(O)c(OC)c3)[C@H]3C=C[C@@H]2C3)ccc1O", "note": "(stereo in doubt; trans)", "values": [{"measurement": "Response", "setting": "[1]", "result": 37.2, "unit": "%"}]}, {"smiles": "CCCCCC/C=C/C#CCCCCCCCC(=O)NCc1ccc(O)c(OC)c1", "values": [{"measurement": "EC50", "setting": "[2]", "result": 1.26, "unit": "nM"}, {"measurement": "Response", "setting": "[1]", "result": 70.7, "unit": "%"}]}, {"smiles": "COc1cc(CNC(=O)/C=C(\\C)CC/C=C(\\C)CCC=C(C)C)ccc1O", "values": [{"measurement": "EC50", "setting": "[2]", "result": 0.501, "unit": "nM"}, {"measurement": "Response", "setting": "[1]", "result": 79.9, "unit": "%"}]}, {"smiles": "C=C(C)[C@@H]1CC[C@]2(C(=O)NCc3ccc(O)c(OC)c3)CC[C@]3(C)[C@H](CC[C@@H]4[C@@]5(C)CC[C@H](O)C(C)(C)[C@@H]5CC[C@]43C)[C@@H]12", "values": [{"measurement": "EC50", "setting": "[2]", "result": 126, "unit": "nM"}, {"measurement": "Response", "setting": "[1]", "result": 88.6, "unit": "%"}]}, {"smiles": "COc1cc(CNC(=O)CC[C@H](C)[C@@H]2CC[C@H]3[C@@H]4[C@@H](O)C[C@H]5C[C@@H](O)CC[C@@]5(C)[C@H]4C[C@@H](O)[C@]32C)ccc1O", "values": [{"measurement": "Response", "setting": "[1]", "result": 5.8, "unit": "%"}]}, {"smiles": "CCCCCCCCC#CCCCCCCCC(=O)NCc1ccc(O)c(OC)c1", "values": [{"measurement": "EC50", "setting": "[2]", "result": 12.6, "unit": "nM"}, {"measurement": "Response", "setting": "[1]", "result": 73.7, "unit": "%"}]}, {"smiles": "C=CCCCCCCCCC(=O)NCc1ccc(O)c(OC)c1", "values": [{"measurement": "EC50", "setting": "[2]", "result": 2, "unit": "nM"}, {"measurement": "Response", "setting": "[1]", "result": 85, "unit": "%"}]}, {"smiles": "CCCCCC[C@@H](O)CC1CC1CCCCCCCC(=O)NCc1ccc(O)c(OC)c1", "note": "(some centres not stated)", "values": [{"measurement": "EC50", "setting": "[2]", "result": 5.01, "unit": "nM"}, {"measurement": "Response", "setting": "[1]", "result": 98, "unit": "%"}]}, {"smiles": "C/C=C/C=C/C(=O)NCc1ccc(O)c(OC)c1", "values": [{"measurement": "Response", "setting": "[1]", "result": 34.6, "unit": "%"}]}, {"smiles": "COc1cc(CNC(=O)/C=C(\\C)CCC[C@H](C)CCC[C@H](C)CCCC(C)C)ccc1O", "values": [{"measurement": "EC50", "setting": "[2]", "result": 2, "unit": "nM"}, {"measurement": "Response", "setting": "[1]", "result": 85, "unit": "%"}]}, {"smiles": "C=C(C(=O)NCc1ccc(O)c(OC)c1)[C@H]1CC[C@]2(C)CCC[C@](C)(O)[C@H]2C1", "values": [{"measurement": "EC50", "setting": "[2]", "result": 200, "unit": "nM"}, {"measurement": "Response", "setting": "[1]", "result": 78.9, "unit": "%"}]}, {"smiles": "CCCCC/C=C\\C/C=C\\C/C=C\\C/C=C\\CCCC(=O)NCc1ccc(O)c(OC)c1", "values": [{"measurement": "EC50", "setting": "[2]", "result": 0.501, "unit": "nM"}, {"measurement": "Response", "setting": "[1]", "result": 74.8, "unit": "%"}]}, {"smiles": "COc1cc(CNC(=O)/C=C(\\C)CCC=C(C)C)ccc1O", "values": [{"measurement": "EC50", "setting": "[2]", "result": 39.8, "unit": "nM"}, {"measurement": "Response", "setting": "[1]", "result": 70.9, "unit": "%"}]}, {"smiles": "COc1cc(CNC(=O)/C=C(C)/C=C/C=C(C)/C=C/C2=C(C)CCCC2(C)C)ccc1O", "values": [{"measurement": "EC50", "setting": "[2]", "result": 3.98, "unit": "nM"}, {"measurement": "Response", "setting": "[1]", "result": 92.6, "unit": "%"}]}, {"smiles": "CCCCCCCC[C@H]1C[C@H]1CCCCCCCCCCCC(=O)NCc1ccc(O)c(OC)c1", "values": [{"measurement": "EC50", "setting": "[2]", "result": 79.4, "unit": "nM"}, {"measurement": "Response", "setting": "[1]", "result": 91, "unit": "%"}]}, {"smiles": "CCCCCCCC/C=C\\CCCCCCCC(=O)NCc1ccc(O)c(OC)c1", "note": "[OLVANIL]", "values": [{"measurement": "EC50", "setting": "[2]", "result": 0.501, "unit": "nM"}, {"measurement": "Response", "setting": "[1]", "result": 67.2, "unit": "%"}]}, {"smiles": "CCCCCC[C@@H](O)CCCCCCCCCCC(=O)NCc1ccc(O)c(OC)c1", "values": [{"measurement": "EC50", "setting": "[2]", "result": 5.01, "unit": "nM"}, {"measurement": "Response", "setting": "[1]", "result": 69.7, "unit": "%"}]}, {"smiles": "CCCCCC[C@@H](O)C/C=C\\CCCCCCCC(=O)NCc1ccc(O)c(OC)c1", "values": [{"measurement": "EC50", "setting": "[2]", "result": 3.16, "unit": "nM"}, {"measurement": "Response", "setting": "[1]", "result": 85, "unit": "%"}]}, {"smiles": "COc1cc(CNC(=O)CCCC/C=C/C(C)C)ccc1O", "values": [{"measurement": "Response", "setting": "[1]", "result": 65.4, "unit": "%"}]}, {"smiles": "CCCCCCCC[C@@H]1C[C@@H]1CCCCCCCC(=O)NCc1ccc(O)c(OC)c1", "values": [{"measurement": "EC50", "setting": "[2]", "result": 1.26, "unit": "nM"}, {"measurement": "Response", "setting": "[1]", "result": 86.7, "unit": "%"}]}, {"smiles": "COc1cc(CNC(=O)[C@]23CC[C@@H](C)[C@H](C)[C@H]2C2=CC[C@@H]4[C@@]5(C)CC[C@H](O)C(C)(C)[C@@H]5CC[C@@]4(C)[C@]2(C)CC3)ccc1O", "values": [{"measurement": "Response", "setting": "[1]", "result": 14.3, "unit": "%"}]}, {"smiles": "COc1cc(CNC(=O)CCCCCCCCC2CC2)ccc1O", "values": [{"measurement": "EC50", "setting": "[2]", "result": 3.16, "unit": "nM"}, {"measurement": "Response", "setting": "[1]", "result": 96.2, "unit": "%"}]}, {"smiles": "CCCCCCCCCCCCCCCCCC(=O)NCc1ccc(O)c(OC)c1", "values": [{"measurement": "Response", "setting": "[1]", "result": 32.4, "unit": "%"}]}, {"smiles": "CCCCCCCC/C=C\\CCCCCCCCCCC(=O)NCc1ccc(O)c(OC)c1", "values": [{"measurement": "EC50", "setting": "[2]", "result": 3.16, "unit": "nM"}, {"measurement": "Response", "setting": "[1]", "result": 91.4, "unit": "%"}]}, {"smiles": "COc1cc(CNC(=O)C2C(C(=O)NCc3ccc(O)c(OC)c3)[C@H]3C=C[C@@H]2C3)ccc1O", "note": "(stereo in doubt; cis)", "values": [{"measurement": "Response", "setting": "[1]", "result": 16.4, "unit": "%"}]}, {"smiles": "COc1cc(CNC(=O)C2CC2(C)CCCC(C)CCCC(C)CCCC(C)C)ccc1O", "note": "(configuration not stated)", "values": [{"measurement": "EC50", "setting": "[2]", "result": 2.51, "unit": "nM"}, {"measurement": "Response", "setting": "[1]", "result": 91.2, "unit": "%"}]}, {"smiles": "CCCCCCC(=O)CCCCCCCCCCC(=O)NCc1ccc(O)c(OC)c1", "values": [{"measurement": "EC50", "setting": "[2]", "result": 6.31, "unit": "nM"}, {"measurement": "Response", "setting": "[1]", "result": 67, "unit": "%"}]}, {"smiles": "CCCCCC[C@H](C/C=C\\CCCCCCCC(=O)NCc1ccc(O)c(OC)c1)OC(C)=O", "values": [{"measurement": "Response", "setting": "[1]", "result": 93.5, "unit": "%"}]}, {"smiles": "COc1cc(CNC(=O)[C@@]2(C)CCC[C@@]3(C)[C@H]2CC=C2C=C(C(C)C)CC[C@@H]23)ccc1O", "values": [{"measurement": "Response", "setting": "[1]", "result": 37.5, "unit": "%"}]}, {"smiles": "COc1cc(CNC(=O)CCCCCCCC/C=C/CCCCCCCCC(=O)NCc2ccc(O)c(OC)c2)ccc1O", "values": [{"measurement": "EC50", "setting": "[2]", "result": 1.58, "unit": "nM"}, {"measurement": "Response", "setting": "[1]", "result": 85.7, "unit": "%"}]}, {"smiles": "COc1cc(CNC(=O)[C@H]2[C@@H](C=C(C)C)C2(C)C)ccc1O", "values": [{"measurement": "EC50", "setting": "[2]", "result": 200, "unit": "nM"}, {"measurement": "Response", "setting": "[1]", "result": 85, "unit": "%"}]}, {"smiles": "C=C(C)[C@H]1CC=C(C(=O)NCc2ccc(O)c(OC)c2)CC1", "values": [{"measurement": "EC50", "setting": "[2]", "result": 794, "unit": "nM"}, {"measurement": "Response", "setting": "[1]", "result": 74.5, "unit": "%"}]}, {"smiles": "COc1cc(CNC(=O)CCCCCCCCCCCCCCCCCCC(=O)NCc2ccc(O)c(OC)c2)ccc1O", "values": [{"measurement": "EC50", "setting": "[2]", "result": 501, "unit": "nM"}, {"measurement": "Response", "setting": "[1]", "result": 83.4, "unit": "%"}]}]}
